Test results from ChEMBL document CHEMBL1126564, “Synthesis and antimicrobial evaluation of a series of 7-[3-amino (or aminomethyl)-4-aryl (or cyclopropyl)-1-pyrrolidinyl]-4-quinolone- and -1,8-naphthyridone-3-carboxylic acids” (1993).
In brackets after ≈: the same amount, converted by molar mass.

Assays:
Type in all cases: functional
Klebsiella pneumoniae = experiment: Minimum inhibitory concentration against Klebsiella pneumoniae MGH-2
Summary of the method: (§1)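 Standard microdilution method against a panel of five Gram-negative and five Gram-positive bacterial strains. The MIC (µg/mL) was recorded for each strain.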

Mus musculus [1] = organism: Mus musculus; experiment: Median protective dose determined in acute lethal system infection caused by Streptococcus pyogenes C-203 in CD-1 mice (single dose perorally); details: po, read-out: PD50
Summary of the method: (§2)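 Acute lethal systemic infection in female Charles River CD-1 mice; compound given once, orally (po) or subcutaneously (sc), at the time of challenge. Median protective dose (PD50, mg/kg) derived from survival.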

Enterobacter cloacae = experiment: Minimum inhibitory concentration against […] MA-2646; summary of the method: as §1
Streptococcus pneumoniae = experiment: Minimum inhibitory concentration against Streptococcus pneumoniae SV-1; summary of the method: as §1
Providencia rettgeri = experiment: Minimum inhibitory concentration against Providencia rettgeri M-1771; summary of the method: as §1
Escherichia coli = experiment: Minimum inhibitory concentration against Escherichia coli Vogel; summary of the method: as §1
Enterococcus faecalis = experiment: Minimum inhibitory concentration against […] MGH-2; summary of the method: as §1
Staphylococcus aureus [2] = experiment: Minimum inhibitory concentration against Staphylococcus aureus UC-76; summary of the method: as §1
Staphylococcus aureus [3] = experiment: Minimum inhibitory concentration against Staphylococcus aureus H-228; summary of the method: as §1
Pseudomonas aeruginosa = experiment: Minimum inhibitory concentration against Pseudomonas aeruginosa UI-18; summary of the method: as §1
Mus musculus [4] = experiment: Median protective dose determined in acute lethal system infection caused by Streptococcus pyogenes C-203 in CD-1 mice (single dose sc); details: read-out: PD50; summary of the method: as §2
Streptococcus pyogenes = experiment: Minimum inhibitory concentration against Streptococcus pyogenes C-203; summary of the method: as §1
Mus musculus [5] = organism: Mus musculus; experiment: Median protective dose determined in acute lethal system infection caused by Escherichia coli vogel in CD-1 mice (single dose perorally); details: po, read-out: PD50; summary of the method: as §2
Mus musculus [6] = experiment: Median protective dose determined in acute lethal system infection caused by Escherichia coli vogel in CD-1 mice (single dose sc); details: read-out: PD50; summary of the method: as §2
[7] = Klebsiella pneumoniae, read-out: MIC
[8] = Enterobacter cloacae, read-out: MIC
[9] = Streptococcus pneumoniae, read-out: MIC
[10] = Providencia rettgeri, read-out: MIC
[11] = Escherichia coli, read-out: MIC
[12] = Enterococcus faecalis, read-out: MIC
[13] = Staphylococcus aureus, read-out: MIC
[14] = Pseudomonas aeruginosa, read-out: MIC
[15] = Streptococcus pyogenes, read-out: MIC

Row | SMILES | MIC (Klebsiella pneumoniae; [7]) | ED50 (Mus musculus [1]) | MIC (Enterobacter cloacae; [8]) | MIC (Streptococcus pneumoniae; [9]) | MIC (Providencia rettgeri; [10]) | MIC (Escherichia coli; [11]) | MIC (Enterococcus faecalis; [12]) | MIC (Staphylococcus aureus [2]; [13]) | MIC (Staphylococcus aureus [3]; [13]) | MIC (Pseudomonas aeruginosa; [14]) | ED50 (Mus musculus [4]) | MIC (Streptococcus pyogenes; [15]) | ED50 (Mus musculus [5]) | ED50 (Mus musculus [6]) | further results
1 | NC1CN(c2c(F)cc3c(=O)c(C(=O)O)cn(C4CC4)c3c2F)CC1c1ccc(F)cc1 (trans isomer) | 0.1 µg/mL (≈ 0.226 µM) | 44 mg/kg | 0.1 µg/mL (≈ 0.226 µM) | 0.1 µg/mL (≈ 0.226 µM) | 0.2 µg/mL (≈ 0.451 µM) | 0.1 µg/mL (≈ 0.226 µM) | 0.1 µg/mL (≈ 0.226 µM) | 0.013 µg/mL (≈ 0.0293 µM) | 0.025 µg/mL (≈ 0.0564 µM) | 1.6 µg/mL (≈ 3.61 µM) | 40 mg/kg | 0.1 µg/mL (≈ 0.226 µM) |  |  | 
2 | NC1CN(c2nc3c(cc2F)c(=O)c(C(=O)O)cn3C2CC2)CC1c1ccc(F)cc1 (trans isomer) | 0.2 µg/mL (≈ 0.469 µM) |  | 0.1 µg/mL (≈ 0.235 µM) | 0.2 µg/mL (≈ 0.469 µM) | 0.4 µg/mL (≈ 0.938 µM) | 0.1 µg/mL (≈ 0.235 µM) | 0.1 µg/mL (≈ 0.235 µM) | 0.025 µg/mL (≈ 0.0586 µM) | 0.1 µg/mL (≈ 0.235 µM) | 1.6 µg/mL (≈ 3.75 µM) |  | 0.2 µg/mL (≈ 0.469 µM) | 18 mg/kg | 9 mg/kg | 
3 | COc1ccccc1C1CN(c2nc3c(cc2F)c(=O)c(C(=O)O)cn3C2CC2)CC1N (stereo in doubt) |  | 44 mg/kg |  |  |  |  |  |  |  |  | 22 mg/kg |  | 37 mg/kg | 28 mg/kg | MIC (Klebsiella pneumoniae): 0.4 µg/mL (≈ 0.912 µM); MIC (Enterobacter cloacae): 0.2 µg/mL (≈ 0.456 µM); MIC (Streptococcus pneumoniae): 0.1 µg/mL (≈ 0.228 µM); MIC (Providencia rettgeri): 0.8 µg/mL (≈ 1.82 µM); MIC (Escherichia coli): 0.2 µg/mL (≈ 0.456 µM); MIC (Enterococcus faecalis): 0.2 µg/mL (≈ 0.456 µM); MIC (Staphylococcus aureus [2]): 0.05 µg/mL (≈ 0.114 µM); MIC (Staphylococcus aureus [3]): 0.1 µg/mL (≈ 0.228 µM); MIC (Pseudomonas aeruginosa): 3.1 µg/mL (≈ 7.07 µM); MIC (Streptococcus pyogenes): 0.2 µg/mL (≈ 0.456 µM)
4 | CC(C)c1ccc(C2CN(c3c(F)cc4c(=O)c(C(=O)O)cn(C5CC5)c4c3F)CC2N)cc1 (trans isomer) | 0.4 µg/mL (≈ 0.856 µM) | 100 mg/kg | 0.4 µg/mL (≈ 0.856 µM) | 0.2 µg/mL (≈ 0.428 µM) | 0.4 µg/mL (≈ 0.856 µM) | 0.4 µg/mL (≈ 0.856 µM) | 0.2 µg/mL (≈ 0.428 µM) | 0.025 µg/mL (≈ 0.0535 µM) | 0.05 µg/mL (≈ 0.107 µM) | 3.1 µg/mL (≈ 6.63 µM) | 90 mg/kg | 0.2 µg/mL (≈ 0.428 µM) |  |  | 
5 | NC1CN(c2nc3c(cc2F)c(=O)c(C(=O)O)cn3C2CC2)CC1c1ccccc1 (stereo not drawn) | 0.2 µg/mL (≈ 0.49 µM) |  | 0.1 µg/mL (≈ 0.245 µM) | 0.1 µg/mL (≈ 0.245 µM) | 0.4 µg/mL (≈ 0.979 µM) | 0.1 µg/mL (≈ 0.245 µM) | 0.2 µg/mL (≈ 0.49 µM) | 0.05 µg/mL (≈ 0.122 µM) | 0.1 µg/mL (≈ 0.245 µM) | 1.6 µg/mL (≈ 3.92 µM) |  | 0.2 µg/mL (≈ 0.49 µM) | 11 mg/kg | 6.5 mg/kg | 
6 | NC1CN(c2c(F)cc3c(=O)c(C(=O)O)cn(C4CC4)c3c2F)CC1c1ccc(O)cc1 (trans isomer) | 0.1 µg/mL (≈ 0.227 µM) |  | 0.1 µg/mL (≈ 0.227 µM) | 0.1 µg/mL (≈ 0.227 µM) | 0.2 µg/mL (≈ 0.453 µM) | 0.1 µg/mL (≈ 0.227 µM) | 0.1 µg/mL (≈ 0.227 µM) | 0.025 µg/mL (≈ 0.0566 µM) | 0.1 µg/mL (≈ 0.227 µM) | 1.6 µg/mL (≈ 3.62 µM) |  | 0.1 µg/mL (≈ 0.227 µM) | 100 mg/kg | 50 mg/kg | 
7 | NCC1CN(c2nc3c(cc2F)c(=O)c(C(=O)O)cn3C2CC2)CC1c1ccccc1 (trans isomer) | 0.05 µg/mL (≈ 0.118 µM) | 27 mg/kg | 0.05 µg/mL (≈ 0.118 µM) | 0.013 µg/mL (≈ 0.0308 µM) | 0.1 µg/mL (≈ 0.237 µM) | 0.05 µg/mL (≈ 0.118 µM) | 0.025 µg/mL (≈ 0.0592 µM) | 0.006 µg/mL (≈ 0.0142 µM) | 0.025 µg/mL (≈ 0.0592 µM) | 0.8 µg/mL (≈ 1.89 µM) | 4.5 mg/kg | 0.025 µg/mL (≈ 0.0592 µM) |  |  | 
8 | Nc1ccc(C2CN(c3nc4c(cc3F)c(=O)c(C(=O)O)cn4C3CC3)CC2N)cc1 (trans isomer) | 0.2 µg/mL (≈ 0.472 µM) |  | 0.1 µg/mL (≈ 0.236 µM) | 0.2 µg/mL (≈ 0.472 µM) | 0.4 µg/mL (≈ 0.945 µM) | 0.1 µg/mL (≈ 0.236 µM) | 0.2 µg/mL (≈ 0.472 µM) | 0.05 µg/mL (≈ 0.118 µM) | 0.2 µg/mL (≈ 0.472 µM) | 1.6 µg/mL (≈ 3.78 µM) |  | 0.2 µg/mL (≈ 0.472 µM) | 24 mg/kg | 3.1 mg/kg | 
9 | NC1CN(c2c(F)cc3c(=O)c(C(=O)O)cn(C4CC4)c3c2F)CC1c1ccccc1 (trans isomer) | 0.05 µg/mL (≈ 0.118 µM) | 10 mg/kg | 0.025 µg/mL (≈ 0.0588 µM) | 0.1 µg/mL (≈ 0.235 µM) | 0.1 µg/mL (≈ 0.235 µM) | 0.025 µg/mL (≈ 0.0588 µM) | 0.1 µg/mL (≈ 0.235 µM) | 0.013 µg/mL (≈ 0.0306 µM) | 0.025 µg/mL (≈ 0.0588 µM) | 0.8 µg/mL (≈ 1.88 µM) | 1.6 mg/kg | 0.1 µg/mL (≈ 0.235 µM) | 15.5 mg/kg | 7 mg/kg | 
10 | Nc1ccc(C2CN(c3c(F)cc4c(=O)c(C(=O)O)cn(C5CC5)c4c3F)CC2N)cc1 (trans isomer) | 0.1 µg/mL (≈ 0.227 µM) |  | 0.05 µg/mL (≈ 0.114 µM) | 0.1 µg/mL (≈ 0.227 µM) | 0.2 µg/mL (≈ 0.454 µM) | 0.05 µg/mL (≈ 0.114 µM) | 0.1 µg/mL (≈ 0.227 µM) | 0.025 µg/mL (≈ 0.0568 µM) | 0.1 µg/mL (≈ 0.227 µM) | 0.8 µg/mL (≈ 1.82 µM) |  | 0.1 µg/mL (≈ 0.227 µM) | 10 mg/kg | 1.6 mg/kg | 
11 | NCC1CN(c2nc3c(cc2F)c(=O)c(C(=O)O)cn3C2CC2)CC1c1ccco1 (trans isomer) | 0.1 µg/mL (≈ 0.242 µM) | 36 mg/kg | 0.2 µg/mL (≈ 0.485 µM) | 0.025 µg/mL (≈ 0.0606 µM) | 0.2 µg/mL (≈ 0.485 µM) | 0.1 µg/mL (≈ 0.242 µM) | 0.05 µg/mL (≈ 0.121 µM) | 0.013 µg/mL (≈ 0.0315 µM) | 0.05 µg/mL (≈ 0.121 µM) | 0.4 µg/mL (≈ 0.97 µM) | 4.2 mg/kg | 0.05 µg/mL (≈ 0.121 µM) |  |  | 
12 | NCC1CN(c2c(F)cc3c(=O)c(C(=O)O)cn(C4CC4)c3c2F)CC1c1ccccc1 (trans isomer) | 0.05 µg/mL (≈ 0.114 µM) | 10 mg/kg | 0.05 µg/mL (≈ 0.114 µM) | 0.013 µg/mL (≈ 0.0296 µM) | 0.1 µg/mL (≈ 0.228 µM) | 0.05 µg/mL (≈ 0.114 µM) | 0.013 µg/mL (≈ 0.0296 µM) | 0.003 µg/mL (≈ 0.00683 µM) | 0.013 µg/mL (≈ 0.0296 µM) | 0.8 µg/mL (≈ 1.82 µM) | 1.6 mg/kg | 0.013 µg/mL (≈ 0.0296 µM) |  |  | 
